Laboratory results from ChEMBL document CHEMBL3244353, “Antiallergy activity of substituted 11-oxo-11 H-pyrido[2,1-b]quinazoline-8-carboxylic acids” (J Med Chem, 1979).
Activity calls are given as the source filed them. The rule behind the calls is not given here.

System: not listed separately
Experiment: Antiallergic activity in rat peritoneal mast cells assessed as inhibition of ovalbumin-induced histamine release after 15 mins
Format: functional, cell-based
Conditions: Mast cell, 0.25 h
Procedure, shortened: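 Rat peritoneal mast cells were passively sensitized with the PCA antiserum, washed, and resuspended in Hank's balanced salt solution containing ovalbumin 20 mcg/mL plus drug. After 15 min at 37 °C, histamine released into the supernatant was measured fluorometrically. Value is the concentration giving 50% inhibition.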
In the case of `O=C([O-])c1cc(=O)c2c(OCC(O)COc3cccc4oc(C(=O)[O-])cc(=O)c34)cccc2o1.[Na+].[Na+]` [CROMOLYN SODIUM], the IC50 is reported as 6500 nM.
With `Cc1ccc2nc3ccc(C(=O)O)cn3c(=O)c2c1` the IC50 was 940 nM.
`O=C1c2ccccc2S(=O)(=O)c2cc(-c3nn[nH]n3)ccc21` [DOXANTRAZOLE] gave an IC50 of 480 nM.

System: Rattus norvegicus
Experiment: Antiallergic activity in po dosed rat assessed as inhibition of ovalbumin-induced passive cutaneous anaphylaxis
Format: functional
Conditions: not given
Procedure, shortened: (§1)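 Passive cutaneous anaphylaxis in rats sensitized intradermally with antiserum 48 h before iv challenge with 1 mg ovalbumin plus 0.25% Evans Blue. Drug was suspended in 1% gum tragacanth in saline and given orally 10-15 min before antigen. Spot diameter was read on reflected dorsal skin. Percent inhibition was taken against the extrapolated base value. Groups of five; ID50 in mg/kg.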
For `O=C([O-])c1cc(=O)c2c(OCC(O)COc3cccc4oc(C(=O)[O-])cc(=O)c34)cccc2o1.[Na+].[Na+]` [CROMOLYN SODIUM], the ID50 was “inactive”.

Same assay, conditions: read-out: ID50 (the source's name)
In the case of `Cc1cc2nc3ccc(C(=O)O)cn3c(=O)c2cc1C`, the ED50 is reported as 2 mg/kg.
In the case of `O=C(O)c1ccc2nc3ccc(OCCO)cc3c(=O)n2c1`, the ED50 is reported as over 1 mg/kg.
With `O=C(O)c1ccc2nc3ccc(O)cc3c(=O)n2c1` the ED50 was 5 mg/kg.
For `COc1cc2nc3ccc(C(=O)O)cn3c(=O)c2cc1OC`, the ED50 was 10 mg/kg.
`COc1ccc2c(=O)n3cc(C(=O)O)ccc3nc2c1` gave an ED50 of over 2 mg/kg.
In the case of `C=CCOc1ccc2nc3ccc(C(=O)O)cn3c(=O)c2c1`, the ED50 is reported as over 1 mg/kg.
With `CCOc1ccc2nc3ccc(C(=O)O)cn3c(=O)c2c1` the ED50 was over 1 mg/kg.
Compound `COc1ccc2nc3ccc(C(=O)O)cn3c(=O)c2c1` has an ED50 of 0.5 mg/kg.
Compound `CCCOc1ccc2nc3ccc(C(=O)O)cn3c(=O)c2c1` has an ED50 of 2 mg/kg.
`Cc1ccc2nc3ccc(C(=O)O)cn3c(=O)c2c1` showed an ED50 of 0.75 mg/kg.
For `Cl.O=C(O)c1ccc2nc3ccccc3c(=O)n2c1`, the ED50 was 2.5 mg/kg.
With `O=C(O)c1ccc2nc3ccc(Br)cc3c(=O)n2c1` the ED50 was 1 mg/kg.
`O=C(O)c1ccc2nc3cc(Cl)ccc3c(=O)n2c1` gave an ED50 of 5 mg/kg.
`O=C(O)c1ccc2nc3cc(O)c(O)cc3c(=O)n2c1` showed an ED50 of over 1 mg/kg.
Compound `CCCCOc1ccc2nc3ccc(C(=O)O)cn3c(=O)c2c1` has an ED50 of over 2 mg/kg.
`O=C1c2ccccc2S(=O)(=O)c2cc(-c3nn[nH]n3)ccc21` [DOXANTRAZOLE] showed an ED50 of 5 mg/kg.

System: Rattus norvegicus
Experiment: Antiallergic activity in po dosed rat assessed as inhibition of ovalbumin-induced passive cutaneous anaphylaxis relative to doxantrazole
Format: functional
Conditions: not given
Procedure, shortened: as §1
For `Cc1ccc2nc3ccc(C(=O)O)cn3c(=O)c2c1`, the “fold change (FC)” value was 4.

System: Rattus norvegicus
Experiment: Antiallergic activity in rat assessed as inhibition of ovalbumin-induced passive cutaneous anaphylaxis at 1 mg/kg, iv measured after 14 days
Format: functional
Conditions: not given
Procedure, shortened: (§2)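 Rats were passively sensitized by intradermal injection of antiserum dilutions on the back. 48 h later they received 1 mg ovalbumin iv in 1 mL saline with 0.25% Evans Blue. Compound was dissolved in the antigen solution, using a slight molar excess of sodium bicarbonate if needed, and given with it. Mean orthogonal spot diameter was read on reflected dorsal skin. Percent inhibition was taken against the extrapolated base value. n=5 per group; Student's t test, p≤0.05.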
In the case of `COc1ccc2c(=O)n3cc(C(=O)O)ccc3nc2c1`, the inhibition in vivo at 1 mg/kg is reported as 100%.

System: Rattus norvegicus
Experiment: Antiallergic activity in rat assessed as inhibition of ovalbumin-induced passive cutaneous anaphylaxis at 0.5 mg/kg, iv measured after 14 days relative to doxantrazole
Format: functional
Conditions: not given
Procedure, shortened: as §2
With `Cc1ccc2nc3ccc(C(=O)O)cn3c(=O)c2c1` the “fold change (FC)” value was 30.

System: Rattus norvegicus
Experiment: Antiallergic activity in rat assessed as inhibition of ovalbumin-induced passive cutaneous anaphylaxis at 10 mg/kg, ip measured after 14 days
Format: functional
Conditions: route intraperitoneal
`Cc1ccc2c(=O)n3cc(C(=O)O)ccc3nc2c1` gave an inhibition in vivo at 10 mg/kg of 54%.

System: Rattus norvegicus
Experiment: Antiallergic activity in po dosed rat allergic bronchoconstriction model assessed as reduction in respiratory flow rate administered 15 to 30 mins prior to ovalbumin challenge measured after 10 mins relative to doxantrazole
Format: functional
Conditions: not given
Procedure, shortened: (§3)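 Rats were immunized im with 1 mg ovalbumin on alumina, three times on alternate days. On day 8, 9 or 10 they were anesthetized with pentobarbital 60 mg/kg ip, tracheally cannulated and allowed to breathe spontaneously via a pneumotachograph. Drug was given orally 15 and 30 min before iv jugular 1 mg ovalbumin. Fall in respiratory flow rate and 10-min survival were recorded. Value is the mg/kg po dose inhibiting a 40% flow reduction.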
With `Cc1ccc2nc3ccc(C(=O)O)cn3c(=O)c2c1` the “fold change (FC)” value was 4.6.

System: Rattus norvegicus
Experiment: Antiallergic activity in iv dosed rat assessed as inhibition of ovalbumin-induced passive cutaneous anaphylaxis
Format: functional
Conditions: not given
Procedure, shortened: as §2
Work on `Cc1ccc2nc3ccc(C(=O)O)cn3c(=O)c2c1` yielded an ID100 of 2.5 mg/kg.
With `O=C1c2ccccc2S(=O)(=O)c2cc(-c3nn[nH]n3)ccc21` [DOXANTRAZOLE] the ID100 was 10 mg/kg.

Same assay, conditions: Rattus norvegicus, iv; read-out: ID50 (the source's name)
For `O=C(O)c1ccc2nc3ccc(O)cc3c(=O)n2c1`, the ED50 was 0.05 mg/kg.
Compound `COc1cc2nc3ccc(C(=O)O)cn3c(=O)c2cc1OC` has an ED50 of 0.05 mg/kg.
Compound `O=C([O-])c1cc(=O)c2c(OCC(O)COc3cccc4oc(C(=O)[O-])cc(=O)c34)cccc2o1.[Na+].[Na+]` [CROMOLYN SODIUM] has an ED50 of 1 mg/kg.
In the case of `COc1ccc2nc3ccc(C(=O)O)cn3c(=O)c2c1`, the ED50 is reported as 0.05 mg/kg.
Compound `Cc1ccc2nc3ccc(C(=O)O)cn3c(=O)c2c1` has an ED50 of 0.05 mg/kg.
`Cl.O=C(O)c1ccc2nc3ccccc3c(=O)n2c1` showed an ED50 of 0.5 mg/kg.
In the case of `O=C1c2ccccc2S(=O)(=O)c2cc(-c3nn[nH]n3)ccc21` [DOXANTRAZOLE], the ED50 is reported as 1.5 mg/kg.

System: Rattus norvegicus
Experiment: Antiallergic activity in po dosed rat allergic bronchoconstriction model assessed as survival from death by bronchoconstriction administered 15 to 30 mins prior to ovalbumin challenge measured after 10 mins relative to doxantrazole
Format: functional
Conditions: not given
For `Cc1ccc2nc3ccc(C(=O)O)cn3c(=O)c2c1`, the “fold change (FC)” value was 10.

Organism: Cavia porcellus
Experiment: Antagonist activity at histamine receptor in guinea pig ileum assessed as reduction in histamine-induced contractions up to 0.1 mM
Format: tissue-based
Conditions: not given
With `Cc1ccc2nc3ccc(C(=O)O)cn3c(=O)c2c1` the inhibition was “inactive”.

System: Rattus norvegicus
Experiment: Antiallergic activity in rat assessed as inhibition of ovalbumin-induced passive cutaneous anaphylaxis at 0.5 mg/kg, iv measured after 14 days relative to cromolyn sodium
Format: functional
Conditions: not given
Procedure, shortened: as §2
In the case of `Cc1ccc2nc3ccc(C(=O)O)cn3c(=O)c2c1`, the “fold change (FC)” value is reported as 30.

System: Rattus norvegicus
Experiment: Antiallergic activity in rat assessed as inhibition of ovalbumin-induced passive cutaneous anaphylaxis at 0.5 mg/kg, iv measured after 14 days
Format: functional
Conditions: not given
Procedure, shortened: as §2
In the case of `Cc1cc2nc3ccc(C(=O)O)cn3c(=O)c2cc1C`, the inhibition in vivo at 0.5 mg/kg is reported as 25%.
`O=C(O)c1ccc2nc3ccc(O)cc3c(=O)n2c1` showed an inhibition in vivo at 0.5 mg/kg of 100%.
`COc1cc2nc3ccc(C(=O)O)cn3c(=O)c2cc1OC` gave an inhibition in vivo at 0.5 mg/kg of 100%.
Work on `O=C(O)c1ccc2nc3cc4c(cc3c(=O)n2c1)OCO4` yielded an inhibition in vivo at 0.5 mg/kg of 30%.
For `COc1ccc2nc3ccc(C(=O)O)cn3c(=O)c2c1`, the inhibition in vivo at 0.5 mg/kg was 100%.
In the case of `CCCOc1ccc2nc3ccc(C(=O)O)cn3c(=O)c2c1`, the inhibition in vivo at 0.5 mg/kg is reported as 100%.
`Cc1ccc2nc3ccc(C(=O)O)cn3c(=O)c2c1` gave an inhibition in vivo at 0.5 mg/kg of 100%.
For `Cl.O=C(O)c1ccc2nc3ccccc3c(=O)n2c1`, the inhibition in vivo at 0.5 mg/kg was 45%.
With `O=C(O)c1ccc2nc3cc(O)ccc3c(=O)n2c1` the inhibition in vivo at 0.5 mg/kg was 36%.
`O=C(O)c1ccc2nc3ccc(Br)cc3c(=O)n2c1` gave an inhibition in vivo at 0.5 mg/kg of 34%.
With `O=C(O)c1ccc2nc3ccc(Cl)cc3c(=O)n2c1` the inhibition in vivo at 0.5 mg/kg was 40%.
Work on `CCCCOc1ccc2nc3ccc(C(=O)O)cn3c(=O)c2c1` yielded an inhibition in vivo at 0.5 mg/kg of 88%.

System: Rattus norvegicus
Experiment: Antiallergic activity in po dosed rat allergic bronchoconstriction model assessed as survival from death by bronchoconstriction administered 15 to 30 mins prior to ovalbumin challenge measured after 10 mins
Format: functional
Conditions: read-out: ID50 (the source's name)
Procedure, shortened: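 Rats immunized im with 1 mg ovalbumin on alumina in the nuchal region, three times on alternate days. On day 8, 9 or 10 they were anaesthetised (pentobarbital 60 mg/kg ip), tracheally cannulated and breathed spontaneously. Drug was given po 15 and 30 min before a 1 mg ovalbumin iv (jugular) challenge. Survival was scored over 10 min, giving the po dose that prevents death in 50% of animals.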
With `Cc1ccc2nc3ccc(C(=O)O)cn3c(=O)c2c1` the ED50 was 12.5 mg/kg.
For `O=C1c2ccccc2S(=O)(=O)c2cc(-c3nn[nH]n3)ccc21` [DOXANTRAZOLE], the ED50 was 125 mg/kg.

System: Rattus norvegicus
Experiment: Antiallergic activity in po dosed rat allergic bronchoconstriction model assessed as reduction in respiratory flow rate administered 15 to 30 mins prior to ovalbumin challenge measured after 10 mins
Format: functional
Conditions: not given
Procedure, shortened: as §3
`Cc1ccc2nc3ccc(C(=O)O)cn3c(=O)c2c1` showed an ID40 of 9.3 mg/kg.
For `O=C1c2ccccc2S(=O)(=O)c2cc(-c3nn[nH]n3)ccc21` [DOXANTRAZOLE], the ID40 was 43 mg/kg.
